Test [1] concerns the target T1, Histone deacetylase 6 (Danio rerio) (UniProt F8W4B7).
T1 sequence (whole entry): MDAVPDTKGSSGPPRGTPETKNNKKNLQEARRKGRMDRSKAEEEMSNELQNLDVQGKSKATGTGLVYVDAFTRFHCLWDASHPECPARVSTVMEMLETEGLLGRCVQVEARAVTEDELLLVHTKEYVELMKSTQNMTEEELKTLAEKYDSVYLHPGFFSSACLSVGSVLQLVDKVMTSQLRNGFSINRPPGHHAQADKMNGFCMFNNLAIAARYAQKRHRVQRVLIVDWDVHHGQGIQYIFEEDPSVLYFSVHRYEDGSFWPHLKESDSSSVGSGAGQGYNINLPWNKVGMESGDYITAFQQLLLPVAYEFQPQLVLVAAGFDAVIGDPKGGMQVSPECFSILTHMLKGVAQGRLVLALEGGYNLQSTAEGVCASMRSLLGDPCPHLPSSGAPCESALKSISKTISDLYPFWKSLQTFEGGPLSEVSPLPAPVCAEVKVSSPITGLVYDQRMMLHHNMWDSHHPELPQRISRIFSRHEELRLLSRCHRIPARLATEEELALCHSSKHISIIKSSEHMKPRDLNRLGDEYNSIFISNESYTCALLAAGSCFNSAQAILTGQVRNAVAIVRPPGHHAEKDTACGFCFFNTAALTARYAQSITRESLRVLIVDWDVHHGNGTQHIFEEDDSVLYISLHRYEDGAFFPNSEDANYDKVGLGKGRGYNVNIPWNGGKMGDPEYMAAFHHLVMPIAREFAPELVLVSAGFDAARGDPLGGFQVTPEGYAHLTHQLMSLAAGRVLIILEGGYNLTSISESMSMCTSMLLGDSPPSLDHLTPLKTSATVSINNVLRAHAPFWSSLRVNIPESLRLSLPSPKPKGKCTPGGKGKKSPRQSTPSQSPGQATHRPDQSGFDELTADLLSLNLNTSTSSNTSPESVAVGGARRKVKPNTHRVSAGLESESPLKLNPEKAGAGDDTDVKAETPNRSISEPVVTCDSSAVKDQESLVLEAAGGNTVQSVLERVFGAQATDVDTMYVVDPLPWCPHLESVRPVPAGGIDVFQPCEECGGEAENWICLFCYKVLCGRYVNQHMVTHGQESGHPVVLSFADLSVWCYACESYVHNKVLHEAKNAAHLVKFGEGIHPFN
The experiment in a line: Irreversible inhibition of Danio rerio HDAC6 catalytic domain 2 assessed as enzyme catalysed ring opening by measuring 2-(Benzylamino)pyrimidine-5-carbohydrazide level at 100 uM incubated overnight by LC-MS analysis. Put shortly:
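Danio rerio HDAC6 catalytic domain 2 (zCD2), 50 μM, in 50 mM HEPES pH 7.5, 100 mM KCl, 1 mM TCEP, 5% glycerol, incubated overnight with 100 μM inhibitor (100 μL). Enzyme-free inhibitor controls run in parallel. Protein precipitated with methanol and filtered. Filtrate analysed by C18 reverse-phase UPLC-MS with a 2-min H2O/MeCN gradient.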

In test [2] the test system is T2, Histone deacetylase 6 (Danio rerio), F8W4B7 [H574A].
T2 sequence (whole entry): T1 sequence (whole entry) with H574A
The experiment in a line: Irreversible inhibition of Danio rerio HDAC6 H574A mutant catalytic domain 2 assessed as enzyme catalysed ring opening by measuring reduction in 2-(Benzylamino)-N'-(2,2-difluoroacetyl)pyrimidine-5-carbohydrazide formation at 100 uM incubated overnight by LC-MS analysis. Put shortly:
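Zebrafish HDAC6 CD2 mutants were made by site-directed mutagenesis and expressed in BL21(DE3). Enzyme at 50 μM was incubated overnight with 100 μM inhibitor in 50 mM HEPES pH 7.5, 100 mM KCl, 1 mM TCEP, 5% glycerol; an enzyme-free control was included. Protein was methanol-precipitated and filtered, and products were analysed by C18 UPLC-MS with a 2-min gradient.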

Changes are numbered by the printed parent chain. Activity calls are given as the source filed them. The calls are words filed in the database; no cut-off is given here.

For `FC(F)(F)c1nnc(-c2cnc(NCc3ccccc3)nc2)o1`, the Activity in test [1] was 18 µM. Also, in test [2], the inhibition result is “Active”.
As to `FC(F)c1nnc(-c2cnc(NCc3ccccc3)nc2)o1`, the Activity in test [1] amounted to 9 µM. Also, the inhibition result in test [2] was “Active”.

Values taken from ChEMBL document CHEMBL5365542, “Difluoromethyl-1,3,4-oxadiazoles Are Selective, Mechanism-Based, and Essentially Irreversible Inhibitors of Histone Deacetylase 6” (J Med Chem, 2023).
